# Source: PubChem (The Scripps Research Institute Molecular Screening Center)
# OX1R antag-1: antagonists of human orexin 1 receptor (OX1R); O43613; OX1R-expressing cells, FRET antagonist read-out; inhibition, % at 6.6 µM; 330,000 tested, 1.8% active; AID 485270; in the data active = inhibition mostly above about 38%, no sharp cut-off; inactive = mostly below about 40%
# GPR7 antag: human neuropeptides B/W receptor 1 antagonism; 290,000 tested, 1.1% active; inhibition, % at 4.4 µM; GPR7-expressing cells, fluorescence antagonist assay; P48145; in the data active = inhibition above about 16%, passing the limit was not always enough;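 note: cells stimulated with the agonist NPW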
# Target sequence (P48145 whole entry, looked up): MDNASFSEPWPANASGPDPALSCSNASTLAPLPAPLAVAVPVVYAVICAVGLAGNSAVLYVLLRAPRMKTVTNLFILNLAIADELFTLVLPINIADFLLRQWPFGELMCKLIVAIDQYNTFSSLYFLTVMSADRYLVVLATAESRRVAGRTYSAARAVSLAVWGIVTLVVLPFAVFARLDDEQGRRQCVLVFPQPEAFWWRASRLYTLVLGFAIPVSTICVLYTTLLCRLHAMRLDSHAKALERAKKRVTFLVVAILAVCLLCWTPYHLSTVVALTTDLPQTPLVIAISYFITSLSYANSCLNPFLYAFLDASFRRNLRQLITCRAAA
# GalR3 antag: human GalR3 antagonism. O60755. HEK293 GalR3-CNG cAMP membrane potential fluorescence; galR3 body fused to GalR1 C-terminus. inhibition, % at 3 µM. 360,000 tested, 0.44% active. AID 651719;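 active = inhibition above the screen-wide average plus 3 SD, cut at about 13% in these data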;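 note: forskolin and galanin both at EC90 stimulate the cells; cAMP rise reported by CNG channel membrane potential dye signal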
# Target sequence (O60755 1-299 limits assumed): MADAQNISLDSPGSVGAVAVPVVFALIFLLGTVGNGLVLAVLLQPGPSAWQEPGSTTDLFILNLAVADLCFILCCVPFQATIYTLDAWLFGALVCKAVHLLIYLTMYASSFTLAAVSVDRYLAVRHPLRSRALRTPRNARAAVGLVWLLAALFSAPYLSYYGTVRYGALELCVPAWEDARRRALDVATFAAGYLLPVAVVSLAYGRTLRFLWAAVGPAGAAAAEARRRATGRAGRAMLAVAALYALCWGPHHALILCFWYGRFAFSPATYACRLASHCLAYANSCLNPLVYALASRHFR
# CHO parental Ca: counter-screen for OX1R antagonists: effect in parental CHO cells | parental CHO-K1, ATP-induced calcium, Fluo-8 fluorescence | 330,000 tested, 0.63% active | inhibition, % at 5.6 µM;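 active = inhibition above that plate's mean sample inhibition plus 3 SD, cut at about 26% in these data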
#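 Assay system: untransfected parental CHO cell line. Also added: ATP agonist challenge. Dosing: one dose, 5.6 µM nominal. Measured by: Fluo-8 fluorescence. Read-out: % inhibition. Benchmarks: ATP wells versus no-ATP DMSO wells. Repeats: no replicates.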
# OX1R antag-2: human HCRTR1 antagonism | AID 434989 | inhibition, % at 5 µM | O43613 | 330,000 tested, 0.43% active | CHO/OX1R cells, Fluo-8 calcium fluorescence, orexin A;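 active = inhibition above its plate's threshold, mean inhibition of all tested compounds on the plate plus 3 SD, cut at about 37% in these data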
# GPR7 antag cf: human GPR7 antagonism, confirmation assay; shares compounds with GPR7 antag; GPR7-expressing cells, calcium fluorescence antagonist mode; inhibition, % at 4.4 µM; 2,400 tested, 52% active; AID 1952; in the data active = inhibition above about 24%;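 note: stimulated with the GPR7 agonist NPW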
# MCHR1 antag: antagonizes human MCHR1, a GPR7 antagonist counter-screen; shares compounds with GPR7 antag; MCHR1-expressing cells, fluorescence antagonist assay; inhibition, % at 4.4 µM; 2,400 tested, 62% active; AID 2148; in the data active = inhibition above about 22%
# Hits are given with their value; - = inactive; . = not tested or not shown. Shown are actives, neighbours in structure and some others; about 3.1% of the full set was active somewhere.
SMILES,OX1R antag-1,GPR7 antag,GalR3 antag,CHO parental Ca,OX1R antag-2,GPR7 antag cf,MCHR1 antag
O=C(COc1ccccc1F)N1CCc2ccccc2C1,-,26,-,-,-,34,35
COc1cccc(Oc2ccc(S(=O)(=O)N3CCCC3)cc2[N+](=O)[O-])c1,-,31,-,-,-,-,-
Cc1ccccc1CN1C(=O)c2ccccc2C1c1nnnn1C(C)C (configuration not stated),.,.,-,.,.,.,.
CCC(NC(=O)c1cc(COc2ccc(F)cc2Cl)on1)c1ccncc1 (configuration not stated),.,30,-,.,.,-,47
CN(C)CCCNC(=O)c1ccc(-c2nc(-c3ccc(Cl)cc3)cs2)cc1,-,41,-,-,-,91,92
Cc1ccc(S(=O)(=O)N(C)C)cc1NC(=O)CN1C(=O)NC2(CCc3ccccc32)C1=O (configuration not stated),.,.,-,.,.,.,.
CCc1nn(CC(=O)N2CCN(CC)CC2)c(=O)c2cc3sccc3n12,-,21,-,-,-,-,-
O=C(COc1ccc2c(c1)oc(=O)c1ccccc12)N[C@@H](Cc1ccccc1)C(=O)O,-,-,-,-,-,.,.
Cc1ccc(S(=O)(=O)N(CC(=O)NC2CC3CCC2C3)c2ccccc2)cc1 (configuration not stated),.,.,-,.,.,.,.
O=C(NCCCN1CCOCC1)c1ccc2c(c1)N(Cc1c(F)cccc1Cl)C(=O)c1ccccc1S2,-,25,-,-,-,37,-
O=C(C1CCN(S(=O)(=O)c2cccc3nsnc23)CC1)N1CCN(c2ccccc2F)CC1,-,-,-,-,-,.,.
CCNC(=S)Nc1ccc(Oc2ccccc2)cc1,-,-,-,-,-,.,.
C=CCN(CC(=O)Nc1c(C)cccc1CC)C(=O)SCCC,-,27,-,-,-,-,-
COc1cc(/C=C/c2nc(-c3ccccc3O)n[nH]2)cc(OC)c1OC,-,22,-,-,-,33,57
CC(C)CN(C(=O)CCNC(=O)c1ccc([N+](=O)[O-])cc1)C1CCS(=O)(=O)C1 (configuration not stated),-,.,-,-,-,.,.
CC(C)(C)c1ccc(C(=O)OC/C(O)=C(\C#N)c2nc3ccccc3s2)cc1,-,-,-,-,-,.,.
COC(=O)c1ccc(NC(=O)Nc2ccc([N+](=O)[O-])cc2)cc1,-,47,-,67,37,71,67
COc1ccc(CC(=O)NC(=S)Nc2ccc(S(=O)(=O)NC(C)(C)C)cc2)cc1,-,49,-,-,-,72,70
COC(=O)C1=C(C)N(Cc2cccc(C(F)(F)F)c2)C(=NCc2ccccc2C(F)(F)F)NC1c1cccc(F)c1 (configuration not stated),.,.,-,.,.,.,.
CN1C2=CC=CC=CC2=[N+](C)C12C([N+](=O)[O-])=CC(=[N+]([O-])[O-])C=C2[N+](=O)[O-] (configuration not stated),-,-,-,-,-,.,.
Cc1cccc(-c2nc(=S)c3c(n2Cc2ccco2)CCCC3)c1,-,28,-,-,-,-,-
CCCSC(=O)N(CC)CC(=O)Nc1c(CC)cccc1CC,-,26,.,-,-,26,22
O=C(NC12CC3CC(CC(C3)C1)C2)OCCNC1CCCCC1,-,26,-,-,-,-,-
O=[N+]([O-])c1cc(S(=O)(=O)N2CCCCCC2)ccc1Cl,.,39,-,.,.,63,-
O=C(Nc1cccc(S(=O)(=O)N2CCCCC2)c1)c1ccccc1NS(=O)(=O)c1ccc(F)cc1,-,-,-,-,-,.,.
SMILES,OX1R antag-1,GPR7 antag,GalR3 antag,CHO parental Ca,OX1R antag-2,GPR7 antag cf,MCHR1 antag
O=C(c1ccc(COc2ccccc2Br)cc1)N1CCCCC1,-,25,-,-,-,36,44
CC(=O)Nc1ccc(NC(=O)Nc2ccc3c(c2)N(C)C(=O)CS3)cc1,-,-,-,-,-,.,.
O=C(c1cccc(F)c1)N1CCCC(C(=O)N2CCCCCC2)C1 (configuration not stated),-,-,-,-,-,.,.
COC(=O)C1(F)C(=O)NC(=O)NC1OC (configuration not stated),.,.,-,.,.,.,.
CN1C(=O)C(O)(CC(=O)/C=C/C=C/c2ccccc2)c2ccccc21 (configuration not stated),-,23,-,-,-,-,-
CCOC(=O)/C(C)=C1\NC(C)(C)Cc2ccccc21,.,24,-,.,.,-,-
CN(Cc1ccccc1)C(=O)c1ccccc1-c1ccccc1,-,69,-,-,-,-,-
Cc1nn(Cc2ccc(C(=O)Nc3ccccc3F)cc2)c(C)c1Cl,-,32,-,-,-,-,31
O=C(NCc1ccccc1)C(c1cccc2ccccc12)n1c(=O)c(-c2ccccc2)nc2ccccc21 (configuration not stated),.,.,-,.,.,.,.
Cc1[nH]c2ccccc2c1CC(=O)Nc1ccc(N(C)c2cccnc2)c(-c2cccc(Cl)c2)c1,.,.,-,.,.,.,.
Clc1ccc(OCCCNCc2ccccc2)c(Br)c1,-,26,-,-,-,40,54
CCCCOc1ccc(OC(=O)Nc2cc(Cl)ccc2OC)cc1,-,-,-,-,-,.,.
Cc1ccc(OCCCC(=O)Nc2ccc(Cl)c(S(=O)(=O)N3CCOCC3)c2)cc1,-,.,-,-,-,.,.
CCC(C)NCCOCCOc1ccc(C)cc1OC (configuration not stated),-,-,-,-,-,.,.
CCOC(=O)c1c(C)n(-c2ccc(F)cc2)c2ccc(O)cc12,-,72,.,-,-,-,-
COc1ccc(S(=O)(=O)N2CCCCCC2)cc1C(=O)N1CCN(C(C)=O)CC1,.,.,-,.,.,.,.
COc1ccccc1CN1CCc2c([nH]c3ccccc23)C1,-,-,-,-,-,.,.
COc1ccc(Cl)cc1NC(=O)Nc1ccccc1C(N)=O,-,30,-,-,-,-,-
COc1cc(NC(=O)Nc2cccc([N+](=O)[O-])c2)cc(OC)c1,-,28,-,-,-,-,74
c1ccc(-n2ncc3c(NCc4ccco4)ncnc32)cc1,-,24,-,-,-,48,44
CCN1CCN(CCNC(=O)c2ccc(/C=C3/Sc4ccccc4N(Cc4ccccc4C)C3=O)cc2)CC1,.,26,-,.,.,83,91
CCOC(=O)COc1c(Cl)cc(C2NC(=S)NC(c3ccccc3)=C2C(C)=O)cc1OC (configuration not stated),-,24,-,-,-,28,-
CCOc1ccc(C(C)NC(=S)NCc2ccc(Cl)cc2)cc1 (configuration not stated),-,30,-,-,-,61,70
COc1ccccc1NC(=O)Oc1cccc(OC(=O)c2ccccc2)c1,-,-,-,-,-,-,-
Cn1cccc1/C=C1\SC(=S)N(Nc2ccccc2)C1=O,-,22,-,-,-,-,23
COC(=O)C1=C(C)N(Cc2ccccc2C(F)(F)F)C(=NCc2ccc(C(F)(F)F)cc2)NC1c1ccc(Cl)cc1 (configuration not stated),.,.,-,.,.,.,.
